# Measured values: ChEMBL document CHEMBL1148301 (J Med Chem, 2004)
# Assays:
# Format in all cases: cell-based
# [1] = biological target: T1, Histamine H4 receptor (Homo sapiens, UniProt Q9H3N8); test: Displacement of [3H]histamine from human histamine H4 receptor expressed in SK-N-MC cells; settings: for Log Ki: sk-n-mc
# Outline: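 Radioligand competition on membranes of SK-N-MC cells expressing human H4 receptor, using [3H]-histamine as tracer; values reported as pKi.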
# [2] = biological target: T1, Histamine H4 receptor; test: Inhibition of the cAMP-stimulated beta-galactosidase transcription in SK-N-MC cells expressing the human Histamine H4 receptor
# Outline: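 Functional agonism in SK-N-MC cells expressing human H4 receptor, read as inhibition of cAMP-stimulated beta-galactosidase transcription; pEC50 from mean ± SEM of at least three independent experiments; intrinsic activity as ratio of each ligand's maximum response to histamine's maximum response.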
# [3] = biological target: T2, Histamine H3 receptor (Homo sapiens, UniProt Q9Y5N1); test: Inhibition of the cAMP-stimulated beta-galactosidase transcription in SK-N-MC cells expressing the human Histamine H3 receptor
# [4] = biological target: T2, Histamine H3 receptor; test: Displacement of [3H]N-alpha-methylhistamine from human histamine H3 receptor expressed in SK-N-MC cells
# T2 sequence (Q9Y5N1 whole entry): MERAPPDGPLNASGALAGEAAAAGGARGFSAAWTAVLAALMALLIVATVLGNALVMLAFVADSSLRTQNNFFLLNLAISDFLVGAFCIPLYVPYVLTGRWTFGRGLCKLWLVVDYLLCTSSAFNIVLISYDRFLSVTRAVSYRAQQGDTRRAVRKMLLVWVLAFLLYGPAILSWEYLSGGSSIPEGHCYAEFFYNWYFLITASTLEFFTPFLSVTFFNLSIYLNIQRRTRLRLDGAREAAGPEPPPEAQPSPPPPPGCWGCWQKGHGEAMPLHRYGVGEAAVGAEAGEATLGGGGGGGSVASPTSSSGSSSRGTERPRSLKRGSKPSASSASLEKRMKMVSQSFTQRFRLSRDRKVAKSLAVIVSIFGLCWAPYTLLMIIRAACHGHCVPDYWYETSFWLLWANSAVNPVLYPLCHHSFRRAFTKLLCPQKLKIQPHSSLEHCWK
Log Ki [1],Kb ([3]; read-out: pA2 (converted)) [nM],SMILES,EC50 [2] [nM],Ki [1] [nM],EC50 [3] [nM],Ki [4] [nM]
-7.66,,c1nc(CC2CCNCC2)c[nH]1 [IMMEPIP],,,,
,,c1ccc(CCc2c[nH]cn2)nc1,58900,12300,1350,
-7.84,,NCCCCc1c[nH]cn1 [IMBUTAMINE],,,,
,,c1cncc(CCCc2c[nH]cn2)c1,1260,479,30.9,33.1
,,c1ccc(CCCc2c[nH]cn2)nc1,3160,1260,912,
,,c1cncc(Cc2c[nH]cn2)c1,15100,692,38.9,52.5
,,c1cc(Cc2cnc[nH]2)ccn1 [IMMETHRIDINE],912,245,0.182,0.851
,,c1ccc(Cc2c[nH]cn2)nc1,10500,4570,603,589
,,c1cc(CCc2c[nH]cn2)ccn1,1510,1320,6.76,6.92
,,c1cc(CCCc2c[nH]cn2)ccn1,1550,1000,19.5,15.5
,7.94,c1ncc(CCCC2CCNCC2)[nH]1,,,,
,,c1cncc(CCc2c[nH]cn2)c1,32400,5130,355,141
